Assay results as given in publication PMC2151501 (The Journal of General Physiology, 2006).
Entries after “also recorded” stand apart in the source; their conditions may differ. No end group written: not given here.

Legend:
[1] = system: Na+ channels in dissociated neurons; conditions: ref Grieco and Raman, 2004; cited from earlier work
[2] = system: BTX-modified wild-type hNav1.5 Na+ channels; assay: Time-dependent block of BTX-modified wild-type Na+ currents; format: cell-based; conditions: 4 μM BTX; acetyl-KIFMK-amide 2 mM, β4_154–167 1 mM, after 2,000 pulses
Method in brief: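 Channels were modified by 4 μM BTX (final, from 0.5 mM DMSO stock) in the pipette, which also held either 2 mM acetyl-KIFMK-amide or 1 mM peptide. Cells were held at −140 mV and depolarized to 50 mV. The maintained-to-peak current ratio at 50 mV was measured. Five to six cells.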

[3] = target: hNav1.5-CW/F1760K mutant Na+ channels (Homo sapiens, UniProt Q14524, A410W/F1760K/L409C); conditions: ref Wang and Wang, cited from earlier work
[4] = target: T1, hNav1.5-CW inactivation-deficient mutant Na+ channels (Homo sapiens, UniProt Q14524, A410W/L409C); assay: Unblocking upon repolarization, two-pulse protocol; format: cell-based; conditions: 2 mM in pipette
Method in brief: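 Whole-cell hNav1.5-CW currents were recorded in HEK293t cells at room temperature with 2 mM peptide in the pipette. A two-pulse protocol with a 10-ms interpulse interval was used. Peak current amplitude at the second pulse was compared with that at the first.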

[5] = target: T2, inactivation-deficient hNav1.5-L409C/A410W (hNav1.5-CW) Na+ channels (Homo sapiens, UniProt Q14524, A410W/L409C); format: cell-based; conditions: intracellular peptide, 50 mV; 25–250 μM for β4_154–167
Method in brief: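 Transiently transfected HEK293t cells (calcium phosphate; CD8 bead selection; used 1–4 d) expressing hNav1.5-L409C/A410W with rat β1. Peptide at 25–250 μM was dialysed via the pipette. Whole-cell currents were recorded at 50 mV from −140 mV holding, at 22–24°C. Decay was fitted with a single exponential. Steady-state block was taken ∼30 min after break-in.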

[6] = system: inactivation-deficient rNav1.2 Na+ channels; conditions: ref Eaholtz et al., 1994; Tang et al., 1996; Wang and Wang, 2005; cited from earlier work
[7] = target: T3, inactivation-deficient hNav1.5-CW mutant Na+ channels (Homo sapiens, UniProt Q14524, A410W/L409C); assay: Resurgent Na+ currents near the activation threshold; format: cell-based; conditions: 2 mM in pipette, −80 to −20 mV, five cells
Method in brief: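 Whole-cell recording at room temperature (22–24°C) from transfected HEK293t cells expressing hNav1.5-CW plus rat β1, with 2 mM acetyl-peptide in the internal solution. After the test pulse, tail currents were recorded at −80 to −20 mV in 20-mV steps. Bath: 65 mM NaCl, 85 mM choline Cl, 2 mM CaCl2, 10 mM HEPES, pH 7.4. Five cells.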

[8] = target: T1, hNav1.5-CW inactivation-deficient mutant Na+ channels; assay: Use-dependent block during repetitive pulses; format: cell-based; conditions: for use-dependent block of peak currents, 20 ms pulses: β4_154–167 n = 6, acetyl-KIFMK-amide n = 5
[9] = target: T2, inactivation-deficient hNav1.5-L409C/A410W (hNav1.5-CW) Na+ channels; conditions: ref Eaholtz et al., 1994; Tang et al., 1996; Wang and Wang, 2005; cited from earlier work
Shaker K+ channels = conditions: 50 mV, ref Murrell-Lagnado and Aldrich, 1993; cited from earlier work
[10] = system: voltage-gated Na+ channels; conditions: ref Catterall, 1980; Wang and Wang, 2003; Strichartz, et al., 1987; cited from earlier work
[11] = target: T3, inactivation-deficient hNav1.5-CW mutant Na+ channels; assay: On and off rates of β4_154–167 binding at 50 mV; format: cell-based
Method in brief: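 HEK293t cells transiently co-expressing inactivation-deficient hNav1.5-CW with rat β1, whole-cell clamp at 22–24°C, holding −140 mV. Peptide was included in the pipette solution (NaF/NaCl/EGTA/HEPES, pH 7.2) at 25–250 μM. The time-dependent block at 50 mV was fitted single-exponentially. 1/τ was plotted against concentration and fitted by linear regression: slope gave kon, intercept gave koff; n = 5.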

[12] = 2 mM in pipette, 50 mV/20 ms at 1 Hz

β-pompilidotoxin
effect on fast inactivation gating (in words) [1]: slowed the fast inactivation gating considerably

acetyl-KIFMK-amide
block of BTX-modified open Na+ channels (in words) [2]: resistant to β4_154–167 and acetyl-KIFMK-amide block; also recorded: little time-dependent block was found
effect of hNav1.5-F1760K on time-dependent block (in words) ([3]; hNav1.5-F1760K, 2005): hinders its time-dependent block
effect of hNav1.5-F1760K on use-dependent block (in words) ([3]; hNav1.5-F1760K, 2005): abolishes the use-dependent block
tail current decay τ, short test pulse ([4]; short test pulse, n = 6): 0.23 ± 0.02 ms
unblocking upon repolarization (in words) ([4]; −140 mV, two-pulse protocol, 10-ms interval, six cells): also occurred rapidly
time-dependent block of inactivation-deficient Na+ currents (in words) [5]: restored the fast inactivation phenotype in hNav1.5 inactivation-deficient Na^+ channels
restoration of fast inactivation, rNav1.2 (in words) [6]: can restore fast inactivation
resurgent tail currents near activation threshold (in words), acetyl-KIFMK-amide [7]: elicited robust resurgent currents
additional use-dependent block on outward peak and inward tail currents [8, 12]: ~65%
tail current decay relative to β4_154–167 [8, 12]: four times faster
use-dependent block of peak currents, 20 ms pulses [8, 12]: 62.4 ± 3.1%
use-dependent block, 3 ms pulses ([8]; 2 mM in pipette, repetitive pulses, 3 ms, n = 5): 28.5 ± 0.4%
fitted τ of use-dependent block, 1 ms pulses ([8]; 50 mV for 1 ms at 1 Hz, n = 5): 27.1 pulses
use-dependent block, 1 ms pulses ([8]; 50 mV for 1 ms at 1 Hz, n = 5): 15.5 ± 0.4%
fitted τ of use-dependent block, 3 ms pulses ([8]; repetitive pulses, 3 ms, n = 5): 14.5 pulses
restoration of fast inactivation, inactivation-deficient hNav1.5 (in words) [9]: can restore fast inactivation

ShB peptide: the first 20 amino acids on the NH2 terminus of the Shaker channel (MAAVAGLYGLGEDRQHRKKQ; UniProt P08510 1-20, looked up, fragment)
koff (Shaker K+ channels): 13.8 s⁻¹

Batrachotoxin [BTX]
sensitivity of hNav1.5-CW/F1760K to BTX (in words) [3]; 2003: BTX-resistant
effect of BTX on voltage-gated Na+ channels (in words) [10]: eliminates the fast inactivation of voltage-gated Na^+ channels

KKLITFILKKTREK [β4_154–167]
koff ([11]; read-out: off rate (koff) of binding): 49.1 s⁻¹
kon ([11]; read-out: on rate (kon) of binding): 1.01e+07 M⁻¹ s⁻¹
use-dependent block of peak currents, 20 ms pulses [8, 12]: 2.9 ± 1.6%
